Test results from ChEMBL document CHEMBL4196197, “Irilone from Red Clover ( Trifolium pratense) Potentiates Progesterone Signaling” (J Nat Prod, 2018).
Calls of active or inactive are those of the source. The calls are words filed in the database; no cut-off is given here.

What was measured:
[1] = biological target: T1, Progesterone receptor (Homo sapiens) (UniProt P06401); assay: Antagonist activity at PR-b (unknown origin) expressed in Ishikawa cells assessed as inhibition of progesterone-induced PRE activity at 50 uM after 24 hrs by luciferase reporter gene based luminescence assay; format: cell-based
T1 sequence (whole entry): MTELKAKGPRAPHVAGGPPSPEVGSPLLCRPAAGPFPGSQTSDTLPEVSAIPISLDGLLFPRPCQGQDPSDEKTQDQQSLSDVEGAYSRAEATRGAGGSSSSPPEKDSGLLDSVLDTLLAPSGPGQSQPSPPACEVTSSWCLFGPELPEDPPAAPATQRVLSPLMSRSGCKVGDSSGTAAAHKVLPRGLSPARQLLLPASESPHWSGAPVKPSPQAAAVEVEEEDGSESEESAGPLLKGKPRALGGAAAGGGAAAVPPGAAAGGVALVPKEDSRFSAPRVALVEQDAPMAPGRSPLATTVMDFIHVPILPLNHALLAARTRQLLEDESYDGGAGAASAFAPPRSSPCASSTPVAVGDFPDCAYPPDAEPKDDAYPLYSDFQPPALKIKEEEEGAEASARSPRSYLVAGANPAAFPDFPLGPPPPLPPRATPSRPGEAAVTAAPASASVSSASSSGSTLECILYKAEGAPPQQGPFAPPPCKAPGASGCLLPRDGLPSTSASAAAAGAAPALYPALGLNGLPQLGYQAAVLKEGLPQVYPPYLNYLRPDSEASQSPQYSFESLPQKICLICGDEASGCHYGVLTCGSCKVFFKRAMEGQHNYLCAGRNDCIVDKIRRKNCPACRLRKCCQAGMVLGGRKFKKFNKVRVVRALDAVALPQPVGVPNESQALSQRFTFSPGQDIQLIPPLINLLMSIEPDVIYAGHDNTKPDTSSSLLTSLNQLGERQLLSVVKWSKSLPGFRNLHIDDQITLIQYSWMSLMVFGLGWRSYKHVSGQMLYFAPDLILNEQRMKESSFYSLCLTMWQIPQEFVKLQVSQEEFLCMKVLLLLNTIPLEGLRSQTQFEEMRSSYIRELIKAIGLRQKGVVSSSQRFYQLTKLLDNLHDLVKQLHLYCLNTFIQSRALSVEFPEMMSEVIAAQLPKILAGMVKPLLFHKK
In short: (§1)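 PRE/Luc transactivation in Ishikawa cells stably expressing PR-B under CMV, seeded 40,000/well in steroid-free phenol red-free medium with charcoal-stripped FBS. Next day co-transfected with PRE/Luc and CMV-β-galactosidase. Compounds were given together with 100 nM progesterone for 24 h. Luciferase, averaged over the first six RLU reads, normalized to β-gal and then to control; n≥3.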

[2] = biological target: T1, Progesterone receptor (Homo sapiens); assay: Antagonist activity at PR-b (unknown origin) expressed in Ishikawa cells assessed as inhibition of progesterone-induced PRE activity at >= 25 uM after 24 hrs by luciferase reporter gene based luminescence assay; format: cell-based; in short: as §1
[3] = biological target: T1, Progesterone receptor (Homo sapiens); assay: Antagonist activity at PR-b (unknown origin) expressed in Ishikawa cells assessed as inhibition of basal PRE activity at 25 to 50 uM after 24 hrs in absence of progesterone by luciferase reporter gene based luminescence assay; format: cell-based
In short: (§2)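 Ishikawa cells stably expressing CMV-driven PR-B, kept in phenol red-free DMEM/F12 with 5% charcoal-stripped FBS plus G418/hygromycin. Seeded 40,000/well in steroid-free medium. Next day transfected with PRE/Luc plus CMV-β-galactosidase (LT1). Compounds were added without progesterone for 24 h, then lysed and frozen at −80 °C. Luciferase (mean of first six RLU reads) normalized to β-gal, then to DMSO control, n≥3.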

Progesterone receptor = biological target: T2, Progesterone receptor (Homo sapiens, UniProt P06401); assay: Induction of PR-b degradation in human Ishikawa cells up to 50 uM after 24 hrs by Western blot analysis; format: cell-based
T2 sequence (P06401 whole entry): T1 sequence (whole entry)
In short: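 Ishikawa PR-B cells in steroid-free medium treated with 0, 25 or 50 μM for 24 h. RIPA lysates with protease/phosphatase inhibitors, 25 μg protein by SDS-PAGE onto nitrocellulose. Blocked in 5% milk, probed overnight with anti-PR (H-190, 1:500) and β-actin (1:1000), anti-rabbit secondary, chemiluminescent detection.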

[4] = biological target: T1, Progesterone receptor (Homo sapiens); assay: Antagonist activity at PR-b (unknown origin) expressed in Ishikawa cells assessed as inhibition of basal PRE activity at 50 uM after 24 hrs in absence of progesterone by luciferase reporter gene based luminescence assay; format: cell-based; in short: as §2
[5] = biological target: T1, Progesterone receptor (Homo sapiens); assay: Agonist activity at PR-b (unknown origin) expressed in Ishikawa cells assessed as increase in progesterone-induced PRE activity at 1 uM after 24 hrs by luciferase reporter gene based luminescence assay; format: cell-based; in short: as §1
[6] = biological target: T1, Progesterone receptor (Homo sapiens); assay: Agonist activity at PR-b (unknown origin) expressed in Ishikawa cells assessed as increase in PRE activity at 1 uM after 24 hrs in absence of progesterone by luciferase reporter gene based luminescence assay; format: cell-based; in short: as §2
PEO1 [7] = assay: Antiproliferative activity against human PEO1 cells at 0.001 to 10 uM after 5 days by SRB assay; format: functional, cell-based
In short: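 PEO1 cells kept in RPMI with 2 mM glutamine, 2 mM sodium pyruvate and 10% FBS; seeded at 1,000 cells/well in steroid-free medium. A day-0 plate was fixed with 20% TCA 2 h after seeding; the second plate was treated for 5 days, then fixed. SRB stain (0.4% in 1% acetic acid), dissolved in 10 mM Tris, A505; day 5 normalized to day 0; n≥3.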

[8] = biological target: T1, Progesterone receptor (Homo sapiens); assay: Agonist activity at PR-b (unknown origin) expressed in Ishikawa cells assessed as increase in PRE activity at 50 uM after 24 hrs by luciferase reporter gene based luminescence assay (reference value: 25.7); format: cell-based; in short: as §2
[9] = biological target: T1, Progesterone receptor (Homo sapiens); assay: Agonist activity at PR-b (unknown origin) expressed in Ishikawa cells assessed as increase in progesterone-induced PRE activity at 25 uM after 24 hrs by luciferase reporter gene based luminescence assay relative to control; format: cell-based; in short: as §1
[10] = biological target: T1, Progesterone receptor (Homo sapiens); assay: Agonist activity at PR-b (unknown origin) expressed in Ishikawa cells assessed as increase in progesterone-induced PRE activity at 50 uM after 24 hrs by luciferase reporter gene based luminescence assay relative to control; format: cell-based; in short: as §1
[11] = biological target: T1, Progesterone receptor (Homo sapiens); assay: Agonist activity at PR-b (unknown origin) expressed in Ishikawa cells assessed as increase in PRE activity at 1 to 50 uM after 24 hrs in absence of progesterone by luciferase reporter gene based luminescence assay; format: cell-based; in short: as §2
PEO1 [12] = assay: Antiproliferative activity against human PEO1 cells at 1 to 50 uM after 5 days by SRB assay; format: functional, cell-based
In short: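 PEO1 cells (RPMI, 10% FBS, glutamine, pyruvate) seeded at 1,000/well in steroid-free medium, one plate fixed at 2 h as day 0. Compounds at 1–50 μM, alone without progesterone, for 5 days. Fixed with 20% TCA at 4 °C, stained with 0.4% SRB in 1% acetic acid, dissolved in 10 mM Tris, A505. Day 5 normalized to day 0; n≥3.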

PEO1 [13] = assay: Antiproliferative activity against human PEO1 cells at 25 to 50 uM after 5 days by SRB assay; format: functional, cell-based
In short: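 SRB growth assay in PEO1 cells: 1,000 cells/well in steroid-free medium, day-0 plate TCA-fixed 2 h after seeding. Compound was given together with 100 nM progesterone for five days, then cells TCA-fixed, SRB-stained, dye solubilized in 10 mM Tris, absorbance at 505 nm. Day-5 values normalized to day 0; n≥3.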

Row | SMILES | inhibition [1] [%] | inhibition [2] | Activity (Progesterone receptor) | inhibition [4] | Activity [5] | also measured
1 | COc1cc(O)c2c(=O)c(-c3ccc(O)cc3)coc2c1 [PRUNETIN] | > 90 | Active | Not Active |  |  | inhibition [3]: Active
2 | COc1ccc(-c2coc3cc(O)ccc3c2=O)cc1 [FORMONONETIN] | > 90 | Active | Not Active | Active | 57% | 
3 | COc1ccc(-c2coc3cc(O)cc(O)c3c2=O)cc1 [BIOCHANIN] | > 90 | Active | Not Active | Active | Active | Activity [6]: 55%
4 | CC(=O)[C@H]1CC[C@H]2[C@@H]3CCC4=CC(=O)CC[C@]4(C)[C@H]3CC[C@]12C |  |  |  |  |  | Activity (PEO1 [7]): inactive
5 | O=c1c(-c2ccc(O)cc2)coc2cc3c(c(O)c12)OCO3 |  |  | Not Active |  |  | fold change (FC) [8]: 48.4; Activity [9]: 138%; Activity [10]: 151%; Activity [11]: inactive; Activity (PEO1 [12]): inactive; Activity (PEO1 [13]): Active
